Sampled rows, rich in hits. Any-hit rate of the full collection: about 1.5%.
PPC-1+TRAIL kill – compounds killing PPC-1 cancer cells with TRAIL present (potentiator screen, no TRAIL-free arm); cell killing (% activity), % at 4 µM or 5 µM; PPC-1 cells + TRAIL, ATPLite viability luminescence; 220,000 compounds, 0.41% hits;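 active = cell killing above 50% in the first pass at 4 µM, then a duplicate retest at 5 µM averaging 50% or more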;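 also: plate controls were cells with TRAIL plus DMSO for no effect and medium-only wells lacking cells for full effect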
FLuc inh counter – inhibits firefly luciferase, flagging false hits in luciferase inhibition screens; AID 1006; inhibition, % at 10 µM; 200,000 compounds, 1.5% hits; ATPLite firefly luciferase biochemical luminescence, 10 min;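 active = inhibition above about 50% when tested at 10 µM, limit read from the data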
Target sequence (P08659 whole entry, looked up): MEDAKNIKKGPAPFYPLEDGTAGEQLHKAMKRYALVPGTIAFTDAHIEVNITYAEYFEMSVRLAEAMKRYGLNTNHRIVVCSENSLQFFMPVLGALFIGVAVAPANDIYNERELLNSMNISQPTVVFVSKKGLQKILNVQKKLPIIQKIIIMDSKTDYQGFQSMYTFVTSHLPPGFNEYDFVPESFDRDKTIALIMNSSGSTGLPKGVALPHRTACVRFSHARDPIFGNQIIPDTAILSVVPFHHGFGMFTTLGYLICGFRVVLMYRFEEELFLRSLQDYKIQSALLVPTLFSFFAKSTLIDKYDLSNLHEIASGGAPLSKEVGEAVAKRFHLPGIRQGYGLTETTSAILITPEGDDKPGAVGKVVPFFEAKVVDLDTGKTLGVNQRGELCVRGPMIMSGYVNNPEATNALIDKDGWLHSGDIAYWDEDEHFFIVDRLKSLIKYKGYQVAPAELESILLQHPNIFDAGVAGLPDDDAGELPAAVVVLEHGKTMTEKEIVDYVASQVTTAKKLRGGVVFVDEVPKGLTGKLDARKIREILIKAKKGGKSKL
FLuc act counter – affects firefly luciferase, flagging false hits in luciferase stimulation screens; ATPlite luciferase biochemical, luminescence, 10 min; 0 = ATP-free wells, 1 = DMSO control; activation factor at 10 µM; 200,000 tested, under 10 active;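 active = luciferase activation factor, scaled between plate controls, of at least 2 with compound at 10 µM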
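Material: luciferase plus luciferin reagent, cell-free. Medium: PBS buffer for ATP. Also added: ATP substrate, dispensed from a 10.24 µM working solution in PBS. Doses: test compounds dosed from 2 mM stocks in 100% DMSO. Incubation: 10 min post-reagent at room temperature. Technique: light output (luminescence). Read-out basis: luminescence gain marking luciferase activators.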
C8 TRAIL sens – caspase-8 TRAIL sensitization | NB7+C8 cells + TRAIL, ATPlite viability luminescence | inhibition (viability loss, TRAIL sensitization), % at 10 µM | 360,000 compounds, 1% hits | AID 624354;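 active = compounds causing at least 50% loss of cell viability in the single-dose screen, relative to plate controls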
Active calls of the source: *; . = not tested or not shown.

SMILES	PPC-1+TRAIL kill	FLuc inh counter	FLuc act counter	C8 TRAIL sens
O=C1C=C(c2c(O)ccc3ccccc23)c2ccccc2C1=O	.	.	.	86.4*
OCC1OC(n2ccc3c2ncn2ncnc32)C(O)C1O (configuration not stated)	.	.	.	81.8*
COc1ccc(Nc2nc(-c3ccccc3)nc3ccccc23)cc1S(=O)(=O)N1CCOCC1	22.8	.	.	48.0*
COc1ccc(OCC(=O)N/N=C(\C)c2cccs2)cc1	15.4	.	.	-11.1
CCOC(=O)c1sc(NC(=O)c2ccc(C)o2)nc1C	34.8	69.0*	0.3	39.2
Cn1cnc([N+](=O)[O-])c1Sc1nc(N)nc2c1ncn2C1OC(CO)C(O)C1O (configuration not stated)	.	.	.	70.5*
Cc1ccc(-n2cc(C(=O)c3ccccc3O)cn2)cc1	31.3	67.5*	0.3	60.0*
CCOc1ccc(Cl)cc1S(=O)(=O)N1CCC(C(=O)N2CCCC2)CC1	.	.	.	-2.7
Cc1nn(-c2ccccc2)c(C)c1/C=N/NC(=O)c1cc(C23CC4CC(CC(C4)C2)C3)[nH]n1	14.0	-0.5	1	64.0*
O=C(Nc1ccc(-c2cn3ccccc3n2)cc1)c1ccco1	73.3*	86.2*	0.1	71.4*
Cc1ccc(C)c(C(=O)OCC(=O)NC(=O)NCc2ccccc2)c1	.	.	.	-13.7
CCC(C)c1ccc(O)c(NC(=S)NC(=O)c2cccs2)c1 (configuration not stated)	.	.	.	58.3*
CCCc1ccc(-c2cc(C(=O)NC3=NCCS3)c3ccccc3n2)cc1	53.6*	84.9*	0.2	71.7*
COc1ccc(C(=O)Nc2ccc3c(c2)nc2n3CCSC2)cc1	33.7	65.7*	0.3	32.0
Cc1ccc(C=C2C(=O)c3ccccc3C2=O)o1	20.2	83.9*	0.2	0.7
Cc1nc2nc(C)n(CCN3CCOCC3)c(=O)c2c(-c2cccc([N+](=O)[O-])c2)c1C(=O)CCCCCCCCCCN1CCC(c2ccccc2)(c2ccccc2)CC1	.	.	.	91.9*
N/C(=N\OC(=O)c1ccc([N+](=O)[O-])cc1)c1cccnc1	-3.0	94.2*	0.1	12.3
CCc1ccc(/C=N/Nc2ncnc3nc[nH]c23)cc1	41.5	.	.	60.2*
CCN(Cc1ccccc1)c1ccc(/C=N/N2CCOCC2)cc1	11.5	2.1	1	6.2
Cc1ccc(-n2nc3cc(C)c(N)cc3n2)cc1	2.1	81.4*	0.2	12.2
CC(C)c1cccc(OCCCCN(C)C)c1	23.3	-2.1	1	-4.0
COc1ccc(N=Cc2c(O)c3ccccc3oc2=O)cc1	6.9	88.2*	0.1	11.8
O=C(O)CCCC(=O)N1CCc2cc(S(=O)(=O)N3CCc4ccccc43)ccc21	7.8	-4.0	1	6.9
CCN1CCN(Cc2ccc(NC(=O)c3ccc(C)c(NC(=O)c4nccn4C)c3)cc2C(F)(F)F)CC1	19.0	.	.	7.5
O=C(NC1=NCCS1)c1cc(-c2ccc(F)cc2)nc2ccccc12	14.3	13.3	0.9	10.1
SMILES	PPC-1+TRAIL kill	FLuc inh counter	FLuc act counter	C8 TRAIL sens
Cc1onc(-c2ccccc2Cl)c1C(=O)O/N=C(\N)c1cccc([N+](=O)[O-])c1	.	.	.	87.5*
CC(C)(C)OC(=O)C[C@@H]1C/C=C\C[C@@H](CC(=O)N[C@@H](CO)Cc2ccccc2)C(=O)NC[C@@H](c2ccccc2)OC1=O	.	.	.	-8.7
N#Cc1nc(-c2ccccc2)oc1N1CCC(C(N)=O)CC1	.	.	.	0.8
CCCN1C(=O)/C(=N\OCC(=O)NC23CC4CC(CC(C4)C2)C3)c2ccccc21	-13.4	3.4	1	6.3
CN1CCN(C(=O)c2ccc(-c3cnn(C)c3)c3ccoc23)CC1	.	.	.	-22.9
Cc1nc2ccc(C(=O)OCC(=O)N(C)c3ccccc3)cc2nc1C	.	.	.	1.1
O=C(NC(=S)Nc1ccc(Cl)cn1)c1cccs1	27.9	67.8*	0.3	71.8*
COc1ccc(-c2cc(C(=O)N3CCN(c4ccccc4)CC3)c3ccccc3n2)cc1	18.9	63.9*	0.4	41.6
C(=N\N=C\c1ccccc1)/c1ccccc1	35.8	78.7*	0.2	-6.9
O=C(NNc1nc2c(F)cccc2s1)c1cc(=O)c2ccccc2o1	12.1	54.8*	0.5	16.2
CCCCCc1ccc(-c2ccc(/C=C/C(=O)O)cc2)nc1	43.5	78.1*	0.2	81.9*
CCS(=O)(=O)c1ncc(Cl)c(C(=O)Nc2ccc(S(=O)(=O)N3CCC(C)CC3)cc2)n1	.	.	.	94.1*
Oc1ccc(/C=N/NC(=S)Nc2cccnc2)c(O)c1	27.7	12.9	0.9	79.7*
CN(Cc1cccs1)C(=O)C1CC(=O)N(Cc2ccccc2)C1 (configuration not stated)	.	.	.	3.3
CC(=O)Nc1ccc(NC(=O)c2nc(S(=O)(=O)Cc3cccc(C)c3)ncc2Cl)cc1	.	.	.	90.3*
CSc1ccc(/C=C2\C(=N)N3N=C(CC(=O)N4CCCCC4)SC3=NC2=O)cc1	.	.	.	5.2
O=C(Nc1ccccc1C(=O)O)c1cccc(NC(=O)c2ccccc2Br)c1	.	.	.	-6.3
CN(C)C(=O)c1ccc(N=Nc2c(O)c3ccccc3[nH]c2=O)cc1	.	.	.	76.2*
O=C(COC(=O)COc1ccccc1)NC1CCS(=O)(=O)C1 (configuration not stated)	.	.	.	2.9
CC(C)(C)OC(=O)CNC(=O)c1[nH]cnc1C(=O)Nc1ccc(CNC(=O)OC(C)(C)C)cc1	20.7	.	.	39.7
CCc1cccc(CC)c1NC(=O)CN1CCN(S(=O)(=O)c2ccccc2)CC1	.	.	.	-12.8
O=C(Nc1nc2ccc(Br)cc2s1)c1ccco1	.	.	.	35.2
O=C(Nc1ccccc1)c1cccc(C(=O)Nc2ccccc2)n1	.	.	.	-26.3
CCOCCn1c(SC(C)C(C)=O)nc2c1c(=O)[nH]c(=O)n2C (configuration not stated)	9.7	.	.	6.4
NC(=O)c1oc2ccccc2c1NC(=O)c1ccc(F)cc1	24.5	1.6	1	0.7
SMILES	PPC-1+TRAIL kill	FLuc inh counter	FLuc act counter	C8 TRAIL sens
O=Nc1ccc(O)c2ncccc12	10.8	.	.	23.2
Cc1[nH]n(-c2nc(-c3ccc(Cl)cc3)cs2)c(=O)c1N=Nc1ccc(O)cc1	0.0	7.8	0.9	80.5*
COc1cc(C2C(=O)c3ccccc3C2=O)ccc1O	.	.	.	-5.4
COc1ccc(-c2cc3c(=O)n(CC(=O)NCCCN4CCN(Cc5ccccc5)CC4)ncn3n2)cc1	.	.	.	80.2*
COc1ccc(-c2ccc3nncn3c2)cn1	.	.	.	-14.2
Cc1ccc(Cl)cc1NC1=C/C(=N\S(=O)(=O)c2cccs2)c2ccccc2C1=O	-6.9	-1.2	1	92.0*
CC(C)CNC(=O)c1ccccc1NC(=O)/C=C/c1cccc([N+](=O)[O-])c1	-3.6	-4.2	1	-1.2
CC(c1ccccc1)n1c(N2CCNCC2)nc2c1c(=O)[nH]c(=O)n2C (configuration not stated)	.	.	.	10.3
Cc1ccc(C(=O)Nc2nnc(C3CCCCC3)s2)o1	29.7	52.5*	0.5	34.2
COc1cc(Cn2c3ccc(NC(=S)NCc4ccc(C)cc4)cc3c(=O)n2C)ccc1F	.	.	.	8.5
COc1ccccc1CNC(=O)COc1ccccc1C(=O)c1cnn(-c2ccccc2)c1	.	.	.	12.1
COc1ccc(C(=O)Nc2cc(Cl)ccc2C(=O)O)cc1	20.9	32.5	0.7	5.4
O=C(COc1c(Cl)cc(Cl)cc1Cl)c1ccc(Cl)cc1	26.5	-0.9	1	-2.2

Screening results as filed in PubChem BioAssay.
